ChEMBL document CHEMBL4229515, “A novel synthesis of 2-arylbenzimidazoles in molecular sieves-MeOH system and their antitubercular activity” (Bioorg Med Chem, 2018)

Experiments:
Mus musculus [1] = assay: Acute toxicity in Swiss albino mouse assessed as effect on absolute spleen weight at 5 to 1000 mg/kg, po after 7 days; type: organism-based; details: in vivo, 168 h
Procedure, shortened: (§1)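 Single acute oral dose of 5, 50, 300 or 1000 mg/kg body weight, with an untreated control group; n=6 mice per group. Animals observed for 7 days for morbidity, mortality, behaviour and body weight. At the end, blood and serum were analysed, and organs were examined grossly with absolute and relative weights. Data are mean±SE; P<0.05 was taken as significant versus control and the lower-dose groups.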

Mus musculus [2] = assay: Acute toxicity in Swiss albino mouse assessed as effect on relative liver weight at 1000 mg/kg, po after 7 days; type: organism-based; details: in vivo, 168 h; procedure, shortened: as §1
Mus musculus [3] = assay: Acute toxicity in Swiss albino mouse assessed as effect on RBC count at 300 mg/kg, po after 7 days (reference value: 7.61 +/- 0.54 10^6/mm3); type: organism-based; details: in vivo, 168 h
Mus musculus [4] = assay: Acute toxicity in Swiss albino mouse assessed as effect on albumin levels at 5 mg/kg, po after 7 days (reference value: 3.53 +/- 0.35 mg/dL); type: organism-based; details: in vivo, 168 h
Mus musculus [5] = assay: Acute toxicity in Swiss albino mouse assessed as inactivity at 1000 mg/kg, po measured over 7 days; type: organism-based; details: in vivo, 168 h; procedure, shortened: as §1
Mus musculus [6] = assay: Acute toxicity in Swiss albino mouse assessed as effect on cholesterol levels at 1000 mg/kg, po after 7 days (reference value: 89.73 +/- 10.76 mg/dL); type: organism-based; details: in vivo, 168 h
Mus musculus [7] = assay: Acute toxicity in Swiss albino mouse assessed as effect on relative lung weight at 5 to 1000 mg/kg, po after 7 days; type: organism-based; details: in vivo, 168 h; procedure, shortened: as §1
Mus musculus [8] = assay: Acute toxicity in Swiss albino mouse assessed as effect on MDA levels per mg of tissue protein at 50 mg/kg, po after 7 days (reference value: 0.24 +/- 0.05 nmol); type: organism-based; details: in vivo, 168 h
Mus musculus [9] = assay: Acute toxicity in Swiss albino mouse assessed as effect on WBC count at 1000 mg/kg, po after 7 days (reference value: 7.47 +/- 1.61 10^3/mm3); type: organism-based; details: in vivo, 168 h
Mus musculus [10] = assay: Acute toxicity in Swiss albino mouse assessed as effect on ALKP levels at 50 mg/kg, po after 7 days (reference value: 219.20 +/- 5.9 U/L); type: organism-based; details: in vivo, 168 h
Mus musculus [11] = assay: Acute toxicity in Swiss albino mouse assessed as effect on GSH levels per mg of tissue protein at 1000 mg/kg, po after 7 days (reference value: 17.64 +/- 1.03 micromol); type: organism-based; details: in vivo, 168 h
[12] = Acute toxicity in Swiss albino mouse assessed as mortality at 1000 mg/kg, po measured over 7 days; type: organism-based; details: in vivo, read-out: Activity; procedure, shortened: as §1
Mus musculus [13] = assay: Acute toxicity in Swiss albino mouse assessed as effect on SGOT levels at 1000 mg/kg, po after 7 days (reference value: 15.11 +/- 1.25 U/L); type: organism-based; details: in vivo, 168 h
Mus musculus [14] = assay: Acute toxicity in Swiss albino mouse assessed as effect on body weight at 300 mg/kg, po after 7 days (reference value: 28.25 +/- 0.54 g); type: organism-based; details: in vivo, 168 h
[15] = Lipophilicity, log P of the compound; type: physicochemical; details: octanol/water; read-out: logP
Mus musculus [16] = assay: Acute toxicity in Swiss albino mouse assessed as effect on ALKP levels at 300 mg/kg, po after 7 days (reference value: 219.20 +/- 5.9 U/L); type: organism-based; details: in vivo, 168 h
Mus musculus [17] = assay: Acute toxicity in Swiss albino mouse assessed as effect on GSH levels per mg of tissue protein at 5 mg/kg, po after 7 days (reference value: 17.64 +/- 1.03 micromol); type: organism-based; details: in vivo, 168 h
Mus musculus [18] = assay: Acute toxicity in Swiss albino mouse assessed as effect on MDA levels per mg of tissue protein at 300 mg/kg, po after 7 days (reference value: 0.24 +/- 0.05 nmol); type: organism-based; details: in vivo, 168 h
Mus musculus [19] = assay: Acute toxicity in Swiss albino mouse assessed as effect on RBC count at 50 mg/kg, po after 7 days (reference value: 7.61 +/- 0.54 10^6/mm3); type: organism-based; details: in vivo, 168 h
Mus musculus [20] = assay: Acute toxicity in Swiss albino mouse assessed as effect on tissue protein levels at 5 mg/kg, po after 7 days (reference value: 0.06 +/- 0.004 mg/mL); type: organism-based; details: in vivo, 168 h
Mus musculus [21] = assay: Acute toxicity in Swiss albino mouse assessed as effect on MDA levels per mg of tissue protein at 1000 mg/kg, po after 7 days (reference value: 0.24 +/- 0.05 nmol); type: organism-based; details: in vivo, 168 h
Mus musculus [22] = assay: Acute toxicity in Swiss albino mouse assessed as effect on relative brain weight at 5 to 1000 mg/kg, po after 7 days; type: organism-based; details: in vivo, 168 h; procedure, shortened: as §1
Mus musculus [23] = assay: Acute toxicity in Swiss albino mouse assessed as effect on relative liver weight at 5 to 300 mg/kg, po after 7 days; type: organism-based; details: in vivo, 168 h; procedure, shortened: as §1
Mus musculus [24] = assay: Acute toxicity in Swiss albino mouse assessed as effect on relative heart weight at 5 to 1000 mg/kg, po after 7 days; type: organism-based; details: in vivo, 168 h; procedure, shortened: as §1
Mus musculus [25] = assay: Acute toxicity in Swiss albino mouse assessed as effect on triglyceride levels at 300 mg/kg, po after 7 days (reference value: 45.21 +/- 2.95 mg/dL); type: organism-based; details: in vivo, 168 h
Mus musculus [26] = assay: Acute toxicity in Swiss albino mouse assessed as effect on body weight at 1000 mg/kg, po after 7 days (reference value: 28.25 +/- 0.54 g); type: organism-based; details: in vivo, 168 h
Mus musculus [27] = assay: Acute toxicity in Swiss albino mouse assessed as effect on relative spleen weight at 5 to 1000 mg/kg, po after 7 days; type: organism-based; details: in vivo, 168 h; procedure, shortened: as §1
Mus musculus [28] = assay: Acute toxicity in Swiss albino mouse assessed as effect on triglyceride levels at 1000 mg/kg, po after 7 days (reference value: 45.21 +/- 2.95 mg/dL); type: organism-based; details: in vivo, 168 h
Mus musculus [29] = assay: Acute toxicity in Swiss albino mouse assessed as effect on SGOT levels at 300 mg/kg, po after 7 days (reference value: 15.11 +/- 1.25 U/L); type: organism-based; details: in vivo, 168 h
Mus musculus [30] = assay: Acute toxicity in Swiss albino mouse assessed as effect on albumin levels at 300 mg/kg, po after 7 days (reference value: 3.53 +/- 0.35 mg/dL); type: organism-based; details: in vivo, 168 h
Mus musculus [31] = assay: Acute toxicity in Swiss albino mouse assessed as effect on MDA levels per mg of tissue protein at 5 mg/kg, po after 7 days (reference value: 0.24 +/- 0.05 nmol); type: organism-based; details: in vivo, 168 h
Mus musculus [32] = assay: Acute toxicity in Swiss albino mouse assessed as effect on tissue protein levels at 300 mg/kg, po after 7 days (reference value: 0.06 +/- 0.004 mg/mL); type: organism-based; details: in vivo, 168 h
Mus musculus [33] = assay: Acute toxicity in Swiss albino mouse assessed as effect on absolute heart weight at 5 to 1000 mg/kg, po after 7 days; type: organism-based; details: in vivo, 168 h; procedure, shortened: as §1
Mus musculus [34] = assay: Acute toxicity in Swiss albino mouse assessed as effect on triglyceride levels at 50 mg/kg, po after 7 days (reference value: 45.21 +/- 2.95 mg/dL); type: organism-based; details: in vivo, 168 h
Mus musculus [35] = assay: Acute toxicity in Swiss albino mouse assessed as effect on haemoglobin levels at 1000 mg/kg, po after 7 days (reference value: 12.29 +/- 0.53 g/dL); type: organism-based; details: in vivo, 168 h
Mus musculus [36] = assay: Acute toxicity in Swiss albino mouse assessed as effect on SGPT levels at 300 mg/kg, po after 7 days (reference value: 16.08 +/- 1.38 U/L); type: organism-based; details: in vivo, 168 h
Mus musculus [37] = assay: Acute toxicity in Swiss albino mouse assessed as effect on relative kidney weight at 5 to 1000 mg/kg, po after 7 days; type: organism-based; details: in vivo, 168 h; procedure, shortened: as §1

In the case of `COc1ccc2c(c1)nc(-c1ccccc1OC)n2Cc1ccccc1OC`, the Activity (Mus musculus [1]) is reported as “Non-Toxic”, the Activity (Mus musculus [2]) is reported as “Toxic” and the Activity (Mus musculus [3]) is reported as 6.87 10^6/mm3. The Activity (Mus musculus [4]) was 3.81 mg/dL, the Activity (Mus musculus [5]) was “Non-Toxic” and the Activity (Mus musculus [6]) was 115.43 mg/dL. The Activity (Mus musculus [7]) was “Non-Toxic”, the Activity (Mus musculus [8]) was 0.32 nmol and the Activity (Mus musculus [9]) was 6.67 10^3/mm3. It also gave an Activity (Mus musculus [10]) of 171.7 U/L, an Activity (Mus musculus [11]) of 19.34 µmol and a mortality at 168 h [12] of 50%. The Activity (Mus musculus [13]) was 11.83 U/L, the Activity (Mus musculus [14]) was 25.47 g and the logP [15] was 4.45. The Activity (Mus musculus [16]) was 169.24 U/L, the Activity (Mus musculus [17]) was 15.6 µmol and the Activity (Mus musculus [18]) was 0.39 nmol. The Activity (Mus musculus [19]) was 7.44 10^6/mm3, the Activity (Mus musculus [20]) was 0.06 mg/mL and the Activity (Mus musculus [21]) was 0.71 nmol. For the same molecule, the Activity (Mus musculus [22]) was “Non-Toxic”, the Activity (Mus musculus [23]) was “Non-Toxic” and the Activity (Mus musculus [24]) was “Non-Toxic”. For the same molecule, the Activity (Mus musculus [25]) was 43.04 mg/dL, the Activity (Mus musculus [26]) was 22.86 g and the Activity (Mus musculus [27]) was “Non-Toxic”. For the same molecule, the Activity (Mus musculus [28]) was 57.01 mg/dL, the Activity (Mus musculus [29]) was 11.11 U/L and the Activity (Mus musculus [30]) was 3.79 mg/dL. For the same molecule, the Activity (Mus musculus [31]) was 0.26 nmol, the Activity (Mus musculus [32]) was 0.05 mg/mL and the Activity (Mus musculus [33]) was “Non-Toxic”. For the same molecule, the Activity (Mus musculus [34]) was 41.98 mg/dL, the Activity (Mus musculus [35]) was 9.68 g/dL and the Activity (Mus musculus [36]) was 12.26 U/L. For the same molecule, the Activity (Mus musculus [37]) was “Non-Toxic”.
